Experimental data reported in paper PMC9358627 (Journal of clinical pharmacology, 2021).
Where two headings read alike, the source gives them in different places. Blank lines part the entries; values can stand above or below the molecule they belong to.

Legend:
[1] = type: in vivo; details: human, plasma, oral, C12hr, phenotypic mean (±95% CI)
Method in brief: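 Stable kidney transplant recipients had held fixed doses for ≥7 days. Around 7 AM, after a 0-h draw, they took the oral test compound with a calcineurin inhibitor. Plasma was sampled serially over 12 h, iced, spun and stored at −70°C. LC/MS with internal standards (LLOQ 0.072 µg/mL) gave the 12-h trough. Three ABCC2 SNPs were TaqMan-genotyped in duplicate. THESIAS maximum-likelihood analysis estimated haplotype phenotypic means with 95% CI.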

[2] = Mycophenolic acid pharmacokinetic parameters by individual ABCC2 SNP genotype; type: in vivo; details: human, plasma, oral, mean; for AUC(0-t): Mycophenolic acid AUC0-12hr; for clearance: Mycophenolic acid Clearance
Method in brief: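 Stable transplant recipients were studied at steady state. Oral test compound was given with a calcineurin inhibitor, with meals 4 h post-dose. Serial 12-h plasma was analysed by LC/MS (standard curve 0.145–15.5 µg/mL). AUC0-12h came from the linear trapezoidal rule, non-compartmental. […] ABCC2 −24C>T, 1249G>A and 3972C>T were genotyped by TaqMan allelic discrimination, 10 ng DNA, in duplicate.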

[3] = type: in vivo, human; details: for AUC: Mycophenolic acid AUC6-12hr
Method in brief: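 Steady state with the same oral dose for ≥7 days, calcineurin inhibitor co-therapy. Pre-dose sample, then dosing ~7 AM, meals at 4 h, serial sampling over 12 h. Plasma iced, centrifuged, stored −70°C. LC/MS of test compound and its glucuronide, LLOQ 0.072 µg/mL. Non-compartmental AUC0-12h by linear trapezoidal rule. […] AUC6-12h/AUC0-12h gauges enterohepatic circulation.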

[4] = following oral drug administration; attributed to enterohepatic circulation; ref [8],[12]; cited from earlier work
[5] = human, in vivo, oral
Method in brief: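 Patients at steady state, same oral calcineurin inhibitor dose for ≥7 days. 0-h blood drawn before the ~7 AM dose to give trough. Samples iced, centrifuged, harvested within 60 min, stored −70°C until assay.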

[6] = ABCC2 1249 G>A (rs2273697) All, N=147
[7] = ABCC2 3972 C>T (rs 3740066) All, N=146
[8] = ABCC2 −24C>T (rs717620) All, N=147

concentration at 12 h ([1]; All (N=147), variant haplotype (CGT)): 1010 ng/mL
concentration at 12 h ([1]; All (N=147), wildtype haplotype (CGC)): 1630 ng/mL
concentration at 12 h ([1]; Cyclosporine Group (n=80), variant haplotype (CGT)): 783 ng/mL
concentration at 12 h ([1]; Cyclosporine Group (n=80), wildtype haplotype (CGC)): 965 ng/mL
concentration at 12 h ([1]; Tacrolimus Group (n=67), variant haplotype (CGT)): 1330 ng/mL
concentration at 12 h ([1]; Tacrolimus Group (n=67), wildtype haplotype (CGC)): 2250 ng/mL
AUC(0-t) [2, 6]: 53600 ng·h/mL
AUC(0-t) [2, 7]: 53400 ng·h/mL
AUC(0-t) [2, 8]: 53600 ng·h/mL
clearance [2, 6]: 266 mL/min
clearance [2, 7]: 268 mL/min
clearance [2, 8]: 266 mL/min
Mycophenolic acid CL/F ([3]; All (N=147), steady state, oral, mean ± SD): 15.99 ± 9.41 L/h
Enterohepatic Recirculation, patients ([3]; Cyclosporine (n=80), 36 patients): 36 (45.0%)
Mycophenolic acid CL/F ([3]; Cyclosporine Group (n=80), mycophenolate mofetil, mean ± SD): 20.50 ± 9.99 L/h
Mycophenolic acid AUC0-12hr ([3]; Cyclosporine Group (n=80), mean ± SD): 40.82 ± 17.60 mg●hr/L
Enterohepatic Recirculation, patients ([3]; Tacrolimus (n=67), 52 patients): 52 (77.61%)
Mycophenolic acid CL/F ([3]; Tacrolimus Group (n=67), enteric-coated mycophenolate sodium, mean ± SD): 10.60 ± 4.71 L/h
AUC(0-t) ([3]; human, plasma, oral, Mycophenolic acid AUC0-12hr, Tacrolimus Group (n=67), mean ± SD): 68900 ± 30900 ng·h/mL
AUC ([3]; human, plasma, oral, All (N=147), mean ± SD): 19100 ± 15200 ng·h/mL
AUC ([3]; human, plasma, oral, Cyclosporine Group (n=80), mean ± SD): 13100 ± 7150 ng·h/mL
AUC ([3]; human, plasma, oral, Tacrolimus Group (n=67), mean ± SD): 26200 ± 18800 ng·h/mL
patients achieving the therapeutic range of AUC0-12h from 30 to 60 mg●h/L ([3]; patients receiving cyclosporine): 56.3%
patients achieving the therapeutic range of AUC0-12h from 30 to 60 mg●h/L ([3]; tacrolimus group): 34.3%
slower apparent clearance ([3]; tacrolimus group compared with cyclosporine group): 48%
patients exhibiting enterohepatic circulation ([3]; tacrolimus regimen): More than 75%
Structure (SMILES): COc1c(C)c2c(c(O)c1C/C=C(\C)CCC(=O)O)C(=O)OC2 [Mycophenolic acid, mycophenolic acid]
secondary mycophenolic acid peak, time of appearance [4]: 6 to 12 h

concentration at 0 h [5]: 7.2 ± 1.89 ng/mL
Structure (SMILES): C=CC[C@@H]1/C=C(\C)C[C@H](C)C[C@H](OC)[C@H]2O[C@@](O)(C(=O)C(=O)N3CCCC[C@H]3C(=O)O[C@H](/C(C)=C/[C@@H]3CC[C@@H](O)[C@H](OC)C3)[C@H](C)[C@@H](O)CC1=O)[C@H](C)C[C@@H]2OC [Tacrolimus, tacrolimus]
